In ChEMBL document CHEMBL2157949 (J Med Chem, 2012):
Activity calls are given as the source filed them. The rule behind the calls is not given here.

Legend:
[1] = Growth inhibition of Chinese hamster RT16 cells expressing human folate receptor alpha incubated for 96 hrs by CellTiter-blue cell viability assay; assay type: functional, cell-based; conditions: Cricetulus griseus, RT16, 96 h
[2] = Growth inhibition of Chinese hamster RT16 cells expressing human folate receptor alpha incubated for 96 hrs in presence of folic acid by CellTiter-blue cell viability assay; assay type: functional, cell-based; conditions: Cricetulus griseus, RT16, 96 h
[3] = tested on: KB; experiment: Growth inhibition of human KB cells endogenously expressing RFC/FRalpha/PCFT in presence of folic acid incubated for 96 hrs by CellTiter-blue cell viability assay; assay type: functional, cell-based
[4] = tested on: R2; experiment: Growth inhibition of Chinese hamster R2 cells expressing empty vector control incubated for 96 hrs by CellTiter-blue cell viability assay; conditions: Cricetulus griseus, R2, 96 h
[5] = tested on: R2; experiment: Growth inhibition of Chinese hamster R2 cells expressing human PCFT incubated for 96 hrs by CellTiter-blue cell viability assay; assay type: functional, cell-based, Cricetulus griseus; conditions: R2, 96 h
Summary of the method: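 R2/hPCFT4 CHO cells maintained beforehand in folate-free RPMI 1640 with dialyzed FBS, 25 nM LCV and G418. Assay: ~2500–5000 cells/well in folate-free RPMI 1640 (pH 7.2) with 25 nM LCV, 10% dialyzed FBS, antibiotics and L-glutamine, over a range of drug concentrations.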

[6] = Growth inhibition of Chinese hamster PC43-10 cells expressing reduced folate carrier incubated for 96 hrs by CellTiter-blue cell viability assay; assay type: functional, cell-based; conditions: Cricetulus griseus, PC43-10, 96 h
[7] = tested on: R2; experiment: Growth inhibition of Chinese hamster R2 cells deficient in reduced folate carrier and human folate receptor alpha incubated for 96 hrs by CellTiter-blue cell viability assay; assay type: cell-based, Cricetulus griseus; conditions: R2, 96 h
[8] = tested on: KB; experiment: Growth inhibition of human KB cells endogenously expressing RFC/FRalpha/PCFT incubated for 96 hrs by CellTiter-blue cell viability assay; assay type: functional, cell-based
[9] = tested on: IGROV-1; experiment: Growth inhibition of human IGROV1 cells endogenously expressing RFC/FRalpha/PCFT in presence of folic acid incubated for 96 hrs by CellTiter-blue cell viability assay; assay type: functional, cell-based; conditions: IGROV-1, 96 h
[10] = target: Folate receptor alpha (Homo sapiens) (UniProt P15328); assay type: cell-based; conditions: CHO
[11] = target: T1, Trifunctional purine biosynthetic protein adenosine-3 (Homo sapiens, UniProt P22102); experiment: Inhibition of GARFTase in human IGROV1 cells assessed as reduction in [14C]glycine incorporation into [14C]formyl GAR incubated for 15 hrs in complete folate free RPMI medium in presence of 2 nM leucovorin; assay type: cell-based, IGROV-1
T1 sequence (P22102 whole entry): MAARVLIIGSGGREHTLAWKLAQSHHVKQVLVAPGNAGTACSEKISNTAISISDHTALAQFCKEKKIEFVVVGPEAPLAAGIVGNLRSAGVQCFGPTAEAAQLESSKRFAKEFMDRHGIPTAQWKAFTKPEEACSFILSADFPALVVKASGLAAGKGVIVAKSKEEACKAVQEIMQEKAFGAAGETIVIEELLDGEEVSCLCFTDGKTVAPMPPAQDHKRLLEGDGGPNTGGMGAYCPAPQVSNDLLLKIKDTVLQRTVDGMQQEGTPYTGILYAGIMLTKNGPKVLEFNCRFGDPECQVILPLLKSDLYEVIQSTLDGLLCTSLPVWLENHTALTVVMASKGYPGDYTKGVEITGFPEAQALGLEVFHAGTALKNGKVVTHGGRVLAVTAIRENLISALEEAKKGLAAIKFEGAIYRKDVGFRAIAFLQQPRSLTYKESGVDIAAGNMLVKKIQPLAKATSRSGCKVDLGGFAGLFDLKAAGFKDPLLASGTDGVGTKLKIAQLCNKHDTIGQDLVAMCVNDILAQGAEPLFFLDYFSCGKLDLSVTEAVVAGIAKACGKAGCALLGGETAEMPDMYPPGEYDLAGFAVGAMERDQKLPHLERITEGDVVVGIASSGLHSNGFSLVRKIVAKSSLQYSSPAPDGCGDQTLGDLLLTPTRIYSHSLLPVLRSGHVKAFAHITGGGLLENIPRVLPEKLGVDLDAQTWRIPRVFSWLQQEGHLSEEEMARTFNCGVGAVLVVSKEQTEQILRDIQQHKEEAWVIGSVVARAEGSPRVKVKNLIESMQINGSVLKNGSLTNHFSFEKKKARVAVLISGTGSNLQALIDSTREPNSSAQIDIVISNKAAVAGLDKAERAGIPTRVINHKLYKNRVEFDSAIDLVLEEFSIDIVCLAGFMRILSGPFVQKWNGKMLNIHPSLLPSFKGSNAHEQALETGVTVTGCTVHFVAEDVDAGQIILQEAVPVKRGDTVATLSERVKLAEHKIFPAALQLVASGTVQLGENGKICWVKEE

[12] = tested on: KB; experiment: Growth inhibition of human KB cells endogenously expressing RFC/FRalpha/PCFT in presence of 50 nM leucovorin incubated for 96 hrs by CellTiter-blue cell viability assay; assay type: functional, cell-based
Summary of the method: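 KB cells in complete folate-free RPMI 1640 with 10% dialyzed FBS and LCV at 50 nM (versus the standard 2 nM), exposed to a range of antifolate concentrations for up to 96 h. Cell density read by CellTiter-blue fluorescence and normalized to drug-free cells. Representative data from experiments run in duplicate.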

[13] = tested on: KB; experiment: Inhibition of colony formation of human KB cells endogenously expressing RFC/FRalpha/PCFT incubated for 14 days by methylene blue staining based clonogenicty assay; assay type: functional, cell-based; conditions: 336 h
[14] = tested on: IGROV-1; experiment: Growth inhibition of human IGROV1 cells endogenously expressing RFC/FRalpha/PCFT incubated for 96 hrs by CellTiter-blue cell viability assay; assay type: functional, cell-based; conditions: IGROV-1, 96 h
[15] = target: T2, Proton-coupled folate transporter (Homo sapiens) (UniProt Q96NT5); experiment: Ratio of Ki for human PCFT at pH 6.8 to Ki for human PCFT at pH 5.5 by [3H]MTX transport assay
T2 sequence (whole entry): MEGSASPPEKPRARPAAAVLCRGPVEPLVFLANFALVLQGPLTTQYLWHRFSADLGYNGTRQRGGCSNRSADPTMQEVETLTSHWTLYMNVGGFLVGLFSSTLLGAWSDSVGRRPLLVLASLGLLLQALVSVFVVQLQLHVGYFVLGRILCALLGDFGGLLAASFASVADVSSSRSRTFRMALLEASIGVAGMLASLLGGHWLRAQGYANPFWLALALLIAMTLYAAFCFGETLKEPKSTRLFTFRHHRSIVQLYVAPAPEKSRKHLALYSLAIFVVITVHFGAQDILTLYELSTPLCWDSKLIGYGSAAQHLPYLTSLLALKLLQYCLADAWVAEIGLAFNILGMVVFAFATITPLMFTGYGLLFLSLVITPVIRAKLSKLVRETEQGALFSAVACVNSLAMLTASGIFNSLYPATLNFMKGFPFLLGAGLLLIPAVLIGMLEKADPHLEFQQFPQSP

[16] = tested on: KB; experiment: Growth inhibition of human KB cells endogenously expressing RFC/FRalpha/PCFT in presence of 60 uM adenosine incubated for 96 hrs by CellTiter-blue cell viability assay; assay type: functional, cell-based
[17] = tested on: KB; experiment: Growth inhibition of human KB cells endogenously expressing RFC/FRalpha/PCFT in presence of 10 uM thymidine incubated for 96 hrs by CellTiter-blue cell viability assay; assay type: functional, cell-based
[18] = tested on: IGROV-1; experiment: Growth inhibition of human IGROV1 cells endogenously expressing RFC/FRalpha/PCFT in presence of 60 uM adenosine incubated for 96 hrs by CellTiter-blue cell viability assay; assay type: functional, cell-based
[19] = tested on: IGROV-1; experiment: Growth inhibition of human IGROV1 cells endogenously expressing RFC/FRalpha/PCFT in presence of 320 uM 5-amino-4-imidazolecarboxamide incubated for 96 hrs by CellTiter-blue cell viability assay; assay type: functional, cell-based
[20] = target: T3, Proton-coupled folate transporter (Homo sapiens, UniProt Q96NT5); experiment: Inhibition of [3H]MTX transport at human PCFT expressed in Chinese hamster R2 cells at pH 5.5 by Dixon plot; assay type: cell-based
T3 sequence (Q96NT5 whole entry): T2 sequence (whole entry)
Summary of the method: (§1)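 R2/hPCFT4 CHO cells grown in spinner flasks, resuspended in HBS at pH 6.8 or MES-buffered saline at pH 5.5. Uptake quenched with ice-cold DPBS and normalized to protein. Mean ± SE, n=4–8.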

[21] = tested on: IGROV-1; experiment: Growth inhibition of human IGROV1 cells endogenously expressing RFC/FRalpha/PCFT in presence of 10 uM thymidine incubated for 96 hrs by CellTiter-blue cell viability assay; assay type: functional, cell-based
[22] = target: T3, Proton-coupled folate transporter; experiment: Inhibition of [3H]MTX transport at human PCFT expressed in Chinese hamster R2 cells at pH 6.8 by Dixon plot; assay type: cell-based; summary of the method: as §1
[23] = tested on: KB; experiment: Growth inhibition of human KB cells endogenously expressing RFC/FRalpha/PCFT in presence of 320 uM 5-amino-4-imidazolecarboxamide incubated for 96 hrs by CellTiter-blue cell viability assay; assay type: functional, cell-based

Folate receptor alpha (Homo sapiens), sequence (P15328 25-234 limits assumed): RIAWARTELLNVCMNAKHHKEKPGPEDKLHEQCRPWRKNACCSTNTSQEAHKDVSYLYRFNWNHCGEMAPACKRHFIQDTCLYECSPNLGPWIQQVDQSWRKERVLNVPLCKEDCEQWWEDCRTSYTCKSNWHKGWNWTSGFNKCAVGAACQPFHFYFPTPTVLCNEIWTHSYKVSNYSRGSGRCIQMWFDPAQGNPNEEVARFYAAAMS

For `Nc1nc2[nH]c(CCCCc3sccc3C(=O)N[C@@H](CCC(=O)O)C(=O)O)cc2c(=O)[nH]1`, the IC50 [1] was > 1000 nM, the IC50 [2] was > 1000 nM and the IC50 [3] was > 1000 nM. For the same molecule, the IC50 [4] was > 1000 nM, the IC50 [5] was > 1000 nM and the IC50 [6] was > 1000 nM. For the same molecule, the IC50 [7] was > 1000 nM and the IC50 [8] was 171 nM.
With `Nc1nc2[nH]c(CCC#Cc3ccsc3C(=O)N[C@@H](CCC(=O)O)C(=O)O)cc2c(=O)[nH]1` the IC50 [1] was > 1000 nM, the IC50 [2] was > 1000 nM and the IC50 [3] was > 1000 nM. For the same molecule, the IC50 [4] was > 1000 nM, the IC50 [5] was > 1000 nM and the IC50 [6] was > 1000 nM. The IC50 [7] was > 1000 nM and the IC50 [8] was > 1000 nM.
In the case of `Nc1nc2[nH]c(CCCc3ccc(C(=O)N[C@@H](CCC(=O)O)C(=O)O)s3)cc2c(=O)[nH]1`, the IC50 [2] is reported as > 1000 nM, the IC50 [9] is reported as > 1000 nM and the IC50 [3] is reported as > 1000 nM. The IC50 [4] was 288 nM and the IC50 [6] was 101 nM.
In the case of `Nc1nc2[nH]c(CCCCc3ccc(C(=O)N[C@@H](CCC(=O)O)C(=O)O)s3)cc2c(=O)[nH]1`, the IC50 [2] is reported as > 1000 nM, the IC50 [9] is reported as > 1000 nM and the relative binding affinity (RBA) [10] is reported as > 1. The IC50 [11] was 3.46 nM, the IC50 [3] was > 1000 nM and the IC50 [4] was > 1000 nM. For the same molecule, the IC50 [6] was > 1000 nM, the IC50 [12] was 2.2 nM and the IC50 [7] was > 1000 nM. It also gave an IC50 [13] of 0.2 nM.
With `Nc1nc2[nH]c(CCC#Cc3cscc3C(=O)N[C@@H](CCC(=O)O)C(=O)O)cc2c(=O)[nH]1` the IC50 [1] was > 1000 nM, the IC50 [2] was > 1000 nM and the IC50 [3] was > 1000 nM. For the same molecule, the IC50 [4] was > 1000 nM, the IC50 [5] was > 1000 nM and the IC50 [6] was > 1000 nM. The IC50 [7] was > 1000 nM and the IC50 [8] was > 1000 nM.
In the case of `Nc1nc2[nH]c(CCC#Cc3ccc(C(=O)N[C@@H](CCC(=O)O)C(=O)O)s3)cc2c(=O)[nH]1`, the IC50 [1] is reported as 12.1 nM, the IC50 [2] is reported as > 1000 nM and the IC50 [9] is reported as > 1000 nM. The IC50 [3] was > 1000 nM, the IC50 [4] was > 1000 nM and the IC50 [5] was > 1000 nM. The IC50 [6] was > 1000 nM, the IC50 [7] was > 1000 nM and the IC50 [14] was > 1000 nM. For the same molecule, the IC50 [8] was > 1000 nM.
With `Nc1nc2[nH]c(CCCCc3cc(C(=O)N[C@@H](CCC(=O)O)C(=O)O)cs3)cc2c(=O)[nH]1` the IC50 [1] was 2.6 nM, the IC50 [2] was > 1000 nM and the IC50 [9] was > 1000 nM. The relative binding affinity (RBA) [10] was > 1, the Ratio Ki [15] was 70 and the “growth inhibition (GI)” value [16] was “inactive”. For the same molecule, the “growth inhibition (GI)” value [17] was “Active”, the “growth inhibition (GI)” value [18] was “inactive” and the “growth inhibition (GI)” value [19] was “inactive”. The IC50 [11] was 2.03 nM, the IC50 [3] was > 1000 nM and the Ki [20] was 420 nM. For the same molecule, the IC50 [4] was > 1000 nM, the IC50 [5] was 63.8 nM and the IC50 [6] was > 1000 nM. For the same molecule, the IC50 [12] was > 20 nM, the IC50 [7] was > 1000 nM and the “growth inhibition (GI)” value [21] was “Active”. For the same molecule, the IC50 [14] was 1.4 nM, the Ki [22] was 30700 nM and the “growth inhibition (GI)” value [23] was “inactive”. It also gave an IC50 [13] of 0.16 nM and an IC50 [8] of 0.27 nM.
